Here are results for five molecules from ChEMBL document CHEMBL4819008, “Design, synthesis, and evaluation of "dual-site"-binding diarylpyrimidines targeting both NNIBP and the NNRTI adjacent site of the HIV-1 reverse transcriptase” (Eur J Med Chem, 2021).

Usually CC50 stands for the concentration that lowers cell viability or growth by half. The term EC50 denotes the concentration that produces a half-maximal response. For orientation: IC50 means the point on the concentration scale where inhibition reaches its midpoint.

Series [1] is described as follows: Cytotoxicity against human MT4 cells assessed as reduction in cell viability measured after 5 days by MTT assay. Type of series: cell-based. The following applies: time 5 day. Summed up: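 Mock-infected MT-4 cells (6 × 10^5 cells/mL) were run in parallel with the infected wells, under serial 5-fold compound dilutions in triplicate. MTT viability was read after 5 days and the median OD of three wells used. CC50 is the concentration that reduced OD540 of the mock-infected cells by 50%.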

Series [2] has as its system Human immunodeficiency virus 1. Description: Antiviral activity against HIV-1 harboring reverse transcriptase K103N mutant infected in human MT4 cells assessed as inhibition of virus induced cytopathic effect measured after 5 days by MTT assay. Type of series: functional, organism-based. As to conditions: Human immunodeficiency virus 1, MT4, 120 h. In short, it runs like this: (§1)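 MT-4 cells, exponentially growing, resuspended at 6 × 10^5 cells/mL and infected with the mutant HIV-1 stock at 100–300 CCID50. Compounds were added as 5-fold serial dilutions, in triplicate wells, alongside mock-infected wells. After 5 days, viability was read by MTT reduction at 540 and 690 nm using the median OD of three wells. EC50 is the concentration giving 50% protection from viral cytopathogenicity.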
(Cytopathic effects are the visible damage that an infection or toxin causes in cultured cells.)

Series [3] has as its system Human immunodeficiency virus 1. Description: Antiviral activity against wild type HIV1 NL4-3 infected in human TZM-bl cells assessed as reduction in viral infection measured after 1 day by luciferase reporter gene assay based luminiscence assay. Type of series: functional, organism-based. The following applies: Human immunodeficiency virus 1, NL4-3, TZM-bl, 24 h. In short, it runs like this: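 TZM-bl cells got a single-round infection with 800 TCID50 of NL4-3 at various compound concentrations, top concentration 100 ng/mL. Luminescence was read 1 day post-infection. EC50 is the concentration giving a 50% decrease in luciferase RLU versus control wells, determined in at least triplicate.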
Background: A reporter such as luciferase makes a cellular process visible.

The test system of series [4] is Human immunodeficiency virus 1. Put plainly: Antiviral activity against HIV-1 harboring reverse transcriptase E138K mutant infected in human MT4 cells assessed as inhibition of virus induced cytopathic effect measured after 5 days by MTT assay. As to conditions: Human immunodeficiency virus 1, MT4, 120 h. Type of series: functional, organism-based. Summed up: as §1

Series [5] has as its system Human immunodeficiency virus 1. Put plainly: Antiviral activity against HIV-1 harboring reverse transcriptase F227L/V106A mutant infected in human MT4 cells assessed as inhibition of virus induced cytopathic effect measured after 5 days by MTT assay. The class given is functional, organism-based. As to conditions: Human immunodeficiency virus 1, MT4, 120 h. Summed up: as §1

Series [6] is described as follows: Cytotoxicity against human TZM-bl cells assessed as reduction in cell viability measured after 1 day by CytoTox-Glo assay. The class given is cell-based. Summed up:
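TZM-bl cells were cultured 1 day with various compound concentrations, in parallel with the antiviral assay, top concentration 100 ng/mL. Viable cells were measured by CytoTox-Glo. CC50 is the concentration causing a 50% reduction in cell viability.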

Series [7] relates to Human immunodeficiency virus 1. Description: Antiviral activity against HIV-1 harboring reverse transcriptase Y188L mutant infected in human MT4 cells assessed as inhibition of virus induced cytopathic effect measured after 5 days by MTT assay. The class given is functional, organism-based. As to conditions: Human immunodeficiency virus 1, MT4, 120 h. In short, it runs like this: as §1

Series [8] deals with Human immunodeficiency virus 1. Put plainly: Antiviral activity against HIV-1 harboring reverse transcriptase Y181C mutant infected in human MT4 cells assessed as inhibition of virus induced cytopathic effect measured after 5 days by MTT assay. The following applies: Human immunodeficiency virus 1, MT4, 120 h. Type of series: functional, organism-based. Summed up: as §1
The subject of series [9] is Human immunodeficiency virus 1. Description: Potency index, ratio of EFV EC50 to test compound EC50 for antiviral activity against HIV-1 harboring reverse transcriptase Y188L mutant infected in human MT4 cells assessed as inhibition of virus induced cytopathic effect measured after 5 days by MTT assay. Type of series: functional. As to conditions: time 5 day.
Series [10] can be described thus: Selectivity index, ratio of CC50 for human MT4 cells to EC50 for wild type HIV-1 3B infected in human MT4 cells. Type of series: toxicity, cell-based. As to conditions: read-out: Ratio CC50/EC50.
Series [11] concerns Human immunodeficiency virus 1. Description: Antiviral activity against HIV-1 harboring reverse transcriptase L100I mutant infected in human MT4 cells assessed as inhibition of virus induced cytopathic effect measured after 5 days by MTT assay. Type of series: functional, organism-based. As to conditions: Human immunodeficiency virus 1, MT4, 120 h. In short, it runs like this: as §1

Series [12] deals with Human immunodeficiency virus 1. Put plainly: Antiviral activity against wild type HIV-1 3B infected in human MT4 cells assessed as inhibition of virus-induced cytopathic effect measured after 5 days by MTT assay. Type of series: functional, organism-based. The following applies: Human immunodeficiency virus 1, 3B, MT4, 120 h. In short, it runs like this: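 MT-4 cells at 6 × 10^5 cells/mL were infected with virus stock at 100–300 CCID50 in the presence of serial 5-fold compound dilutions, in triplicate wells. Viability was read by MTT reduction 5 days after infection, with absorbance at 540 and 690 nm and the median OD of three wells used. EC50 is the concentration giving 50% protection from viral cytopathicity.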

Series [13] addresses Human immunodeficiency virus type 1 reverse transcriptase (Human immunodeficiency virus 1, UniProt Q72547). Description: Inhibition of HIV-1 reverse transcriptase assessed as reduction in biotin-dUTP incorporation into cDNA incubated for 1 hr with DIG-dUTP, biotin-dUTP and dTTP followed by transferring onto streptavidin-coated plate and measured after 1 hr by ELISA. Summed up:
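Recombinant WT HIV-1 RT was tested with a Roche colorimetric kit. Enzyme, reconstituted template, DIG-dUTP, biotin-dUTP and dTTP were incubated 1 h at 37 °C in incubation buffer with or without inhibitor. The mix was then held 1 h at 37 °C on a streptavidin-coated plate, then anti-DIG-POD 1 h at 37 °C, then ABTS at 25 °C, and read at OD405.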
(In an ELISA, binding on a coated surface is turned into a signal by an enzyme label.)

Series [14] is described as follows: Antiviral activity against HIV-2 ROD infected in human MT4 cells assessed as protection against virus-induced cytopathic effect measured after 5 days by MTT assay. As to conditions: Human immunodeficiency virus 2, ISOLATE ROD, MT4, 120 h.
The subject of series [15] is Human immunodeficiency virus 1. Description: Antiviral activity against HIV-1 harboring reverse transcriptase RES056 mutant infected in human MT4 cells assessed as inhibition of virus induced cytopathic effect measured after 5 days by MTT assay. As to conditions: Human immunodeficiency virus 1, MT4, 120 h. Type of series: functional, organism-based. In short, it runs like this: as §1

The nature of series [16]: Selectivity index, ratio of CC50 for human TZM-bl cells to EC50 for wild type HIV1 NL4-3 infected in human TZM-bl cells. Type of series: toxicity, cell-based. As to conditions: read-out: Ratio CC50/EC50. Summed up: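 Selectivity index is CC50/EC50, with both values from the TZM-bl assays: NL4-3 single-round luciferase infection and CytoTox-Glo viability, each over 1 day.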

Series [17] has as its system Human immunodeficiency virus 1. Description: Potency index, ratio of nevirapine EC50 to test compound EC50 for antiviral activity against wild type HIV-1 3B infected in human MT4 cells assessed as inhibition of virus-induced cytopathic effect measured after 5 days by MTT assay. Type of series: functional. As to conditions: time 5 day.
For series [18], the target named is Human immunodeficiency virus type 1 reverse transcriptase (Human immunodeficiency virus 1) (UniProt Q72547). Description: Potency index, ratio of ETV IC50 to test compound IC50 for Inhibition of HIV-1 reverse transcriptase assessed as reduction in biotin-dUTP incorporation into cDNA incubated for 1 hr with DIG-dUTP, biotin-dUTP and dTTP followed by transferring onto streptavidin-coated plate and measured after 1 hr by ELISA. As to conditions: time 2.0 hrs.

Series [19] concerns Human immunodeficiency virus 1. Put plainly: Potency index, ratio of AZT EC50 to test compound EC50 for antiviral activity against wild type HIV-1 3B infected in human MT4 cells assessed as inhibition of virus-induced cytopathic effect measured after 5 days by MTT assay. Type of series: functional. The following applies: time 5 day.

As for `C#CCNC(=O)/C=C/c1cnc(Nc2ccc(C#N)cc2)nc1Oc1c(C)cc(C#N)cc1C`, the half-maximal cytotoxic concentration (CC50) at 120 h in series [1] turned out to be 141000 nM. Besides, the EC50 was 10.4 nM in series [2]; 2.45 nM in [3]; 10.6 nM in series [4]; 402 nM in series [5]; 64.5 nM in series [7]; 61.8 nM in series [8]. Further, the EC50 in [11] was 113 nM; in series [12], 5.2 nM; in [14] it was over 141000 nM; in series [15], 1290 nM. The CC50 at 24 h in [6] was over 222 nM. The figures for the Ratio EC50 in [9], in series [17] and in series [19] were 2.3, 16.2 and 3.5, respectively. Further, the results for the selectivity ratio in series [10] and in series [16] were 26900 and over 91, respectively. Further, the half-maximal inhibitory concentration (IC50) in series [13] was found to be 59 nM. Moreover, the Ratio IC50 in [18] amounted to 6.
As for `Cc1cc(C#N)cc(C)c1Oc1nc(Nc2ccc(C#N)cc2)ncc1SCC(=O)NCCCN1CCOCC1`, the 50% cytotoxic concentration (CC50) at 120 h in series [1] was found to be 24000 nM. For the same molecule, the EC50 stood at 2.2 nM in [2]; 3.77 nM in series [3]; 37.3 nM in series [4]; 182 nM in [5]; 38.7 nM in [7]; 19.1 nM in [8]. In addition, the concentration giving a half-maximal response (EC50) in [11] is 16.3 nM; in series [12] it was 3.7 nM; in series [14], over 24000 nM; in series [15] it was 332 nM. The half-maximal cytotoxic concentration (CC50) at 24 h in [6] was over 179 nM. Also, the selectivity ratio in series [10] is 6540; in [16] it was over 48. For the same molecule, the IC50 in series [13] came out at 35 nM.
`Cc1cc(C#N)cc(C)c1Oc1nc(Nc2ccc(C#N)cc2)ncc1/C=C/C(=O)NCCCN1CCOCC1`: in series [1], the cytotoxic concentration (CC50) at 120 h amounted to 23000 nM. The EC50 in series [2] stood at 22 nM; in series [3] it was 3.53 nM; in series [4], 22.6 nM; in series [5], 443 nM; in series [7], 212 nM; in [8], 124 nM. Besides, the EC50 is 254 nM in series [11], 10.5 nM in [12], over 23000 nM in series [14] and 1210 nM in series [15]. For the same molecule, the CC50 at 24 h in series [6] is over 186 nM. In addition, the selectivity ratio was 2200 in [10] and over 53 in series [16].
Turning to `COCCNC(=O)/C=C/c1cnc(Nc2ccc(C#N)cc2)nc1Oc1c(C)cc(C#N)cc1C`, the CC50 at 120 h in [1] is over 267000 nM. For the same molecule, the 50% effective concentration (EC50) in series [2] is 13.7 nM; in [3], 4.48 nM; in series [4], 16.5 nM; in series [5], 343 nM; in [7], 90.6 nM; in series [8] it was 98 nM. Also, the 50% effective concentration (EC50) was 166 nM in [11], 7.8 nM in [12], over 267000 nM in [14] and 1490 nM in [15]. Moreover, the 50% cytotoxic concentration (CC50) at 24 h in series [6] is over 213 nM. For the same molecule, the “Ratio EC50” value in [9] amounted to 1.6. Moreover, the selectivity ratio in series [10] was over 34300; in [16], over 48.
`Cc1cc(C#N)cc(C)c1Oc1nc(Nc2ccc(C#N)cc2)ncc1/C=C/C(=O)NCCN1CCOCC1`: the CC50 at 120 h in [1] was determined as 22400 nM. Also, the 50% effective concentration (EC50) in [2] was determined as 18.5 nM; in series [3], 3.44 nM; in [4], 21.8 nM; in [5] it was 462 nM; in series [7] it was 123 nM; in [8] it was 108 nM. Besides, the 50% effective concentration (EC50) was 263 nM in [11], 8.5 nM in [12], over 22400 nM in series [14] and 1750 nM in [15]. The half-maximal cytotoxic concentration (CC50) at 24 h in [6] was over 190 nM. Also, the figures for the selectivity ratio in [10] and in series [16] were 2630 and over 56, respectively.
